In BindingDB's records for doi:10.1021/jm010408m (University of Missouri-Columbia, 2002):

Biological target: Melanocyte-stimulating hormone receptor (Mus musculus, UniProt Q01727)
Assay: In vitro binding affinity for the melanoma receptor was determined in the murine melanoma B16/F1 cell line
Outline: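 Competitive displacement on B16/F1 cells seeded at 0.2 million/well and attached overnight. They were rinsed twice with PBS/0.2% BSA and lysed in 1.0 M NaOH. Cell-bound radioactivity was counted and IC50 fitted.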

Chain of Melanocyte-stimulating hormone receptor (Q01727 whole entry): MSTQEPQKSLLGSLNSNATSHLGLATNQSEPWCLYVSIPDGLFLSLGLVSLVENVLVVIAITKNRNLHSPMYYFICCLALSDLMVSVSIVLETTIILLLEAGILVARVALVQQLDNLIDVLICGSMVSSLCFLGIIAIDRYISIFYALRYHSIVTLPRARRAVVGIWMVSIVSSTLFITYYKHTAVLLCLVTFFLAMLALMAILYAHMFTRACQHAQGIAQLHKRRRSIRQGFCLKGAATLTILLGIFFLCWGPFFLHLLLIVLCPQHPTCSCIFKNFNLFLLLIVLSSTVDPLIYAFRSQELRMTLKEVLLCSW

Q: With `CC(C)C(NC(=O)C1CCCN1C(=O)C(CCCCN)NC(=O)C1NC(=O)C(Cc2c[nH]c3ccccc23)NC(=O)C(CCCNC(=N)N)NC(=O)[C@H](Cc2ccccc2)NC(=O)C(Cc2cnc[nH]2)NC(=O)C(CCC(=O)O)NC(=O)C2[S][ReH]3([OH])([S]1)[S]C(NC(=O)CN1CCN(CC(=O)O)CCN(CC(=O)O)CCN(CC(=O)O)CC1)C(=O)[N]23)C(N)=O` (stereo partly drawn) [DOTA-ReCCEHdFRWCKPV-NH2] as the compound, how does the IC50 read?
A: 1.2 nM

Q: For `CC(=O)NC(CCCCNC(=O)CN1CCN(CC(=O)O)CCN(CC(=O)O)CCN(CC(=O)O)CC1)C(=O)NC1[S][ReH]23([OH])[S]C(C(=O)NC(CCCCNC(=O)OCc4ccccc4)C(=O)N4CCCC4C(=O)NC(C(N)=O)C(C)C)NC(=O)C(Cc4c[nH]c5ccccc45)NC(=O)C(CCCNC(=N)N)NC(=O)[C@H](Cc4ccccc4)NC(=O)C(Cc4cnc[nH]4)NC(=O)C(CCC(=O)O)NC(=O)C([S]2)[N]3C1=O` (stereo partly drawn) [Ac-Lys(DOTA)-ReCCEHdFRWCKPV-NH2], which IC50 is on record?
A: 3.3 nM

Q: `CC(C)C(NC(=O)C1CCCN1C(=O)C(CCCNC(=N)N)NC(=O)C1NC(=O)C(Cc2c[nH]c3ccccc23)NC(=O)C(CCCNC(=N)N)NC(=O)[C@H](Cc2ccccc2)NC(=O)C(Cc2cnc[nH]2)NC(=O)C(CCC(=O)O)NC(=O)C2[S][ReH]3([OH])([S]1)[S]C(NC(=O)CN1CCN(CC(=O)O)CCN(CC(=O)O)CCN(CC(=O)O)CC1)C(=O)[N]23)C(N)=O` (stereo partly drawn) [DOTA-ReCCEHdFRWCRPV-NH2] was tested. Which IC50 did it give?
A: 2.1 nM
